Compounds with a hit are over-represented: about 3.1% of the library has one in this group of screens.
GalR3 antagonist: GalR3 antagonists in HEK293 cells, primary screen, cell-based, fluorescence readout. Galanin receptor type 3 (Homo sapiens), O60755. HEK293 GalR3-CNG cAMP membrane potential fluorescence; galR3 body fused to GalR1 C-terminus. inhibition, % at 3 µM. hit rate 0.44% among 360,000;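 active = inhibition above the screen-wide average plus 3 SD, cut at about 13% in these data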;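 note: forskolin and galanin both at EC90 stimulate the cells; cAMP rise reported by CNG channel membrane potential dye signal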
Target sequence (O60755 1-299 limits assumed): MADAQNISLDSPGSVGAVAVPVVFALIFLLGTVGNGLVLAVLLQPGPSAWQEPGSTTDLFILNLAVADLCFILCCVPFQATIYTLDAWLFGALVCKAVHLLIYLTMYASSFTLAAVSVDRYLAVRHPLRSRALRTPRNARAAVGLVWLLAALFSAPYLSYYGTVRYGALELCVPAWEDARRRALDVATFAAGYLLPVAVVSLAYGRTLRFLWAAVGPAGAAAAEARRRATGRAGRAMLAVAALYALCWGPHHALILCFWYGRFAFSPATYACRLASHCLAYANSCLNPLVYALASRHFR
GPR7 antagonist: GPR7 receptor antagonists, primary screen, cell-based, fluorescence, single concentration | GPR7-expressing cells, fluorescence antagonist assay | AID 1861, 2009 | Neuropeptides B/W receptor type 1 (Homo sapiens), P48145 | hit rate 1.1% among 290,000 | inhibition, % at 4.4 µM; in the data active = inhibition above about 16%, passing the limit was not always enough;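 note: cells stimulated with the agonist NPW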
Target sequence (P48145 whole entry, looked up): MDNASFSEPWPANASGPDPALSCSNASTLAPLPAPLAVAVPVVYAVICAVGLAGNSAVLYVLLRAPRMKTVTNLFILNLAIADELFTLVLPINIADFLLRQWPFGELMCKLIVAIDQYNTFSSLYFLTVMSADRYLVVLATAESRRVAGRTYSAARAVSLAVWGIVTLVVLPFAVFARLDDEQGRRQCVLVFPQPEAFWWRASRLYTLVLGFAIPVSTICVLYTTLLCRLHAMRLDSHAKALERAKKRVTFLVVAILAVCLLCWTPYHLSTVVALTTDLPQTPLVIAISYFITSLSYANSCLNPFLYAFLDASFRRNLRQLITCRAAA
OX1R antag-1: OX1R (HCRTR1) antagonists, primary screen, fluorescence, CHO/OX1R cells, Fluo-8 calcium, orexin A. Orexin/Hypocretin receptor type 1 (Homo sapiens), O43613. Fluo-8 calcium fluorescence. inhibition, % at 5 µM. hit rate 0.43% among 330,000;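 active = inhibition above its plate's threshold, mean inhibition of all tested compounds on the plate plus 3 SD, cut at about 37% in these data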
OX1R antag-2: antagonists of human orexin 1 receptor (OX1R). Orexin/Hypocretin receptor type 1 (Homo sapiens), O43613. OX1R-expressing cells, FRET antagonist read-out. inhibition, % at 6.6 µM. hit rate 1.8% among 330,000. AID 485270, 2010; in the data active = inhibition mostly above about 38%, no sharp cut-off; inactive = mostly below about 40%
CHO parental Ca: ATP-evoked calcium signal inhibitors, parental CHO, primary screen, counter-screen for OX1R antagonist project, cell-based, fluorescence, Fluo-8 calcium dye; parental CHO-K1, ATP-induced calcium, Fluo-8 fluorescence; inhibition, % at 5.6 µM; hit rate 0.63% among 330,000; AID 463079, 2010;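 active = inhibition above that plate's mean sample inhibition plus 3 SD, cut at about 26% in these data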
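test system = CHO parental line | reagent = ATP stimulus | measured by = intracellular calcium via Fluo-8 no-wash fluorescent dye | control set = ATP and no-ATP DMSO wells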
Large screens that a line does not name were inactive.

O=C(COC(=O)Cc1c[nH]c2ccccc12)Nc1cc(S(=O)(=O)N2CCOCC2)ccc1Cl	none (no result: GPR7 antagonist)
COc1ccc(C(=O)Oc2cc3c4c(c2)C(C)=CC(C)(C)N4C(=O)C3=O)cc1OC	none
CC(=O)Nc1nc(-c2ccc3c(c2)CCN3C(=O)C2CC2)c(C)s1	OX1R antag-2 47.7
O=C(CSc1ccc2ccccc2c1)NC1CCCc2ccccc21 (stereo not given)	OX1R antag-2 71
Cc1ccc(Sc2cnn(-c3ccccc3)c(=O)c2Cl)cc1	CHO parental Ca 38
Brc1ccc(N/N=C(/N=Nc2nn[nH]n2)c2ccccc2)cc1	OX1R antag-2 47
COc1ccc(Nc2cc(Nc3cc(OC)c(OC)c(OC)c3)ncn2)cc1	none
Cc1cccc(CCN=c2c([N+](=O)[O-])nn(-c3ccccc3)n2O)c1	none
CCN1Cc2cc(OC)ccc2-c2ccccc2S1(=O)=O	none (no result: GPR7 antagonist)
CCc1ccc([C@@H]2CC=C(C(=O)O)[C@H](c3cccc(Cl)c3)N2S(=O)(=O)c2ccc(C)cc2)cc1	OX1R antag-2 70.8 (no result: GPR7 antagonist)
O=C(Nc1cccnc1)C1CCCN(S(=O)(=O)c2cccc3nsnc23)C1 (stereo not given)	OX1R antag-2 58
COc1ccc(Nc2ncccc2C(=O)Nc2ccccc2)cc1	CHO parental Ca 50
CCOc1ccc(NS(=O)(=O)c2ccc(C(=O)NCC3(N(C)C)CCCCC3)cc2)cc1	CHO parental Ca 55 (no result: GPR7 antagonist)
COc1ccc(CCNC(=O)c2ccc(OC)c(OC)c2)cc1OC	none
CCOC(=O)N1CCC2(CC1)CC(=O)c1cc(O)ccc1O2	GPR7 antagonist 18.0
CCn1c(C)nc2cc(-c3nnc(-c4c(-c5ccccc5)noc4C)o3)ccc21	OX1R antag-2 45, CHO parental Ca 37
CCNC(=S)N1CCN(CCN2C(=O)c3cccc4cccc(c34)C2=O)CC1	none
Cc1nn(-c2cc(C(F)(F)F)ccc2Cl)c2nc(C(Cl)(Cl)Cl)[nH]c(=O)c12	OX1R antag-2 39.9
CSc1nc(C)cc(OCCNS(=O)(=O)c2ccc(C)cc2)n1	OX1R antag-2 39
COc1ccc(OC)c2c1C(=O)c1ccccc1C2=O	OX1R antag-2 65
Cc1cccc(OCC(=O)NNC(=O)c2cc3ccccc3oc2=O)c1	OX1R antag-2 73
Nc1ccn([C@@H]2O[C@H](CNCC3=CCOc4ccc(O)cc43)[C@@H](O)[C@H]2O)c(=O)n1	none (no result: GPR7 antagonist, OX1R antag-1, OX1R antag-2, CHO parental Ca)
Cc1cccc(OCC(=O)Nc2ccc3oc(=O)ccc3c2)c1C	CHO parental Ca 50.0
O=C(CCNC(=O)c1ccccc1Cl)NC1=NCCS1	none
NC1=NC[C@H](Cc2ccccc2)N1CCCCC1CCCCC1	OX1R antag-1 75, CHO parental Ca 74 (no result: GPR7 antagonist)
CCCCNC(=O)C1C(c2ccccc2)=Nc2ccccc2N1C(=O)c1ccc(C)cc1 (stereo not given)	none (no result: GPR7 antagonist, OX1R antag-1, OX1R antag-2, CHO parental Ca)
Cc1csc2ncnc(N3CCN(S(=O)(=O)c4cccc(C(F)(F)F)c4)CC3)c12	OX1R antag-2 56.4, CHO parental Ca 58.7
CC(C)CCNC(=S)Nc1ccc([N+](=O)[O-])cc1	GPR7 antagonist 21.9
COCCNC(=O)C1CC(c2ccc([N+](=O)[O-])cc2)=NO1 (stereo not given)	OX1R antag-2 69
O=C(Cn1cc([N+](=O)[O-])nc1[N+](=O)[O-])N1CCN(c2ccccc2)CC1	OX1R antag-2 48
CCc1c(C)sc(NC(=S)Nc2cccnc2)c1C(=O)OC	none
OCCN=c1cc(-c2ccccc2)oc2ccc(Cl)cc12	OX1R antag-2 47.0 (no result: GalR3 antagonist)
COc1ccc(NC(=O)c2cc3c(=O)n(C)c4ccccc4c3n2C)cc1Cl	none
O=C(C1CC(=O)N(c2ccccc2)C1)N1CCN(c2ccccc2)CC1 (stereo not given)	none
COC(=O)c1ccccc1NC(=O)COc1ccccc1	OX1R antag-2 41
CNC(=O)/C(=C\c1ccc([N+](=O)[O-])cc1)NC(C)=O	OX1R antag-2 73
CCc1ccc(N(C2C=CS(=O)(=O)C2)S(=O)(=O)c2ccccc2)cc1 (stereo not given)	none
CCC(CC)c1nnc(NC(=O)c2ccc3ccccc3n2)s1	OX1R antag-2 49
Cc1c(Cl)cccc1NC(=O)CSc1ncnc2c1cnn2CCc1ccccc1	none
CCCn1c(=O)c(C(=O)Nc2ncccc2O)c(O)c2ccccc21	none (no result: OX1R antag-1, OX1R antag-2, CHO parental Ca)
O=C1NC(CCO)C(=O)NC1CCO (stereo not given)	none (no result: GPR7 antagonist, OX1R antag-1, OX1R antag-2, CHO parental Ca)
CC1CCN(S(=O)(=O)c2ccc3[nH]c(=O)[nH]c3c2)CC1	none
Cc1ccc(C(=O)NCC(=O)OCC(=O)Nc2ccccc2[N+](=O)[O-])cc1	none
Cc1ccc2cc3c(N)c(C(=O)N4CCOCC4)sc3nc2c1	none
O=C(NN(C(=O)c1ccccc1)c1ccccc1)c1ccccc1	none
O=C(NCCN1CCOCC1)c1ccc(NS(=O)(=O)c2cccc([N+](=O)[O-])c2)cc1	OX1R antag-2 52 (no result: GPR7 antagonist)
COc1cc(NC(=O)C(c2ccccc2)c2ccccc2)c(C(=O)O)cc1OC	none
O=C(Nc1ccc(S(=O)(=O)Nc2ccc(Cl)cc2)cc1)C1CCCO1 (stereo not given)	none
C=CCNC(=O)O/N=C/c1csc([N+](=O)[O-])c1	OX1R antag-2 41.9
O=C1c2cccc3cccc(c23)C(=O)N1Cc1ccccn1	none (no result: GPR7 antagonist, OX1R antag-1, OX1R antag-2, CHO parental Ca)
CCSc1ncccc1C(=O)N[C@@H](CCSC)C(=O)OC	none
Cc1cc(C(=O)CSc2nnc(-c3ccco3)o2)c(C)n1CC1COc2ccccc2O1 (stereo not given)	GPR7 antagonist 19.6 (no result: OX1R antag-1, OX1R antag-2, CHO parental Ca)
CCN(CC(=O)Nc1ccc(NC(C)=O)cc1)C(=O)c1cccc(S(=O)(=O)N2CCCC2)c1	none (no result: GPR7 antagonist)
CCOc1cc(/C=N/NS(=O)(=O)c2ccc(OC)cc2)ccc1OCCN1CCOCC1	none
O=C(COc1ccc(S(=O)(=O)N2CCOCC2)cc1)NC1CCCCC1	none (no result: GPR7 antagonist)
Cc1cc(C(=O)OCC(=O)c2cccs2)c2ccccc2n1	none
COc1cccc(CN(C)S(=O)(=O)c2ccccc2Br)c1	none (no result: GPR7 antagonist)
CCC(=O)N1CCN(c2ccc(NC(=O)c3ccc([N+](=O)[O-])o3)cc2)CC1	none (no result: OX1R antag-1, OX1R antag-2, CHO parental Ca)
CC(C)Cn1c(N)c(C(=O)COC(=O)CCc2nc3ccccc3c(=O)[nH]2)c(=O)n(C)c1=O	none (no result: GPR7 antagonist)
Cc1ccnc(Nc2nc(-c3c(C)nc4sccn34)cs2)c1	OX1R antag-2 55
COc1ccc(C(=O)c2cnc(/N=C/N(C)C)s2)cc1	OX1R antag-2 46.1
CC(=O)c1c(C)[nH]c(C(=O)OCC(=O)Nc2cc(S(=O)(=O)N3CCCC3)ccc2Cl)c1C	none
COc1cccc(CNC(=O)Cc2csc(NC(=O)Nc3ccccc3OC)n2)c1	OX1R antag-2 42.3 (no result: GPR7 antagonist)
CC1(C)OC2CC3C4CC=C5CC(O)CCC5(C)C4CCC3(C)C2(C(=O)CO)O1 (stereo not given)	none (no result: GPR7 antagonist, OX1R antag-1, OX1R antag-2, CHO parental Ca)
Cc1ccn2c(=O)nc(SCC(=O)N3CCCCC3)nc2c1	none (no result: GPR7 antagonist)

Compound activity from PubChem.
